Among the data in ChEMBL document CHEMBL3792374, “Discovery of a ring-opened derivative of 3-n-butylphthalide bearing NO/H2S-donating moieties as a potential anti-ischemic stroke agent” (Eur J Med Chem, 2016) are Activity, inhibition and IC50 values, retold here.

Activity calls are given as the source filed them. No cut-off for these calls is given here.

The nature of series [1]: Induction of nitric oxide release in potassium phosphate buffer at pH 7.4 at 0.1 mM after 30 mins by Griess assay. It counts as physicochemical. The following applies: pH 7.4, 0.5 h, 100 µM. Put shortly: (§1)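 Compound (0.1 mM) in PBS pH 7.4 containing 2% DMSO and 5.0 mM L-cysteine was held at 37 °C for 15–300 min. Samples were taken every 15 min up to 120 min, then every 30 min. Each sample was reacted with Griess reagent for 10 min at 37 °C and absorbance read at 540 nm. Nitrite was quantified from a nitrite standard curve. Means reported; intra-group variation <10%.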

Series [2] can be described thus: Induction of nitric oxide release in potassium phosphate buffer at pH 7.4 at 0.1 mM after 45 mins by Griess assay. Particulars: pH 7.4, 0.75 h, 100 µM. It counts as physicochemical. Put shortly:
as §1

Series [3] is described as follows: Induction of nitric oxide release in potassium phosphate buffer at pH 7.4 at 0.1 mM after 60 mins by Griess assay. It counts as physicochemical. Particulars: pH 7.4, 1 h, 100 µM. Put shortly:
as §1

Series [4] is described as follows: Induction of nitric oxide release in potassium phosphate buffer at pH 7.4 at 0.1 mM after 75 mins by Griess assay. It counts as physicochemical. The following applies: pH 7.4, 1.25 h, 100 µM. In short, it runs like this:
as §1

A short description of series [5]: Induction of nitric oxide release in potassium phosphate buffer at pH 7.4 at 0.1 mM after 90 mins by Griess assay. It counts as physicochemical. Particulars: pH 7.4, 1.5 h, 100 µM. Put shortly:
as §1

The nature of series [6]: Induction of nitric oxide release in potassium phosphate buffer at pH 7.4 at 0.1 mM after 105 mins by Griess assay. It counts as physicochemical. The following applies: pH 7.4, 1.75 h, 100 µM. In short, it runs like this: as §1
Series [7] can be described thus: Induction of nitric oxide release in potassium phosphate buffer at pH 7.4 at 0.1 mM after 120 mins by Griess assay. It counts as physicochemical. The following applies: pH 7.4, 2 h, 100 µM. Put shortly: as §1
Series [8] in a line: Induction of nitric oxide release in potassium phosphate buffer at pH 7.4 at 0.1 mM after 150 mins by Griess assay. It counts as physicochemical. Particulars: pH 7.4, 2.5 h, 100 µM. In short, it runs like this: as §1
Series [9] can be described thus: Induction of nitric oxide release in potassium phosphate buffer at pH 7.4 at 0.1 mM after 180 mins by Griess assay. It counts as physicochemical. The following applies: pH 7.4, 3 h, 100 µM. Put shortly: as §1
The nature of series [10]: Induction of nitric oxide release in potassium phosphate buffer at pH 7.4 at 0.1 mM after 240 mins by Griess assay. It counts as physicochemical. The following applies: pH 7.4, 4 h, 100 µM. In short, it runs like this:
as §1

Series [11] is described as follows: Induction of nitric oxide release in potassium phosphate buffer at pH 7.4 at 0.1 mM after 300 mins by Griess assay. Particulars: pH 7.4, 5 h, 100 µM. It counts as physicochemical. Put shortly: as §1
For series [12], the system named is Liver. Briefly: Induction of hydrogen sulfide release in rat liver homogenate at 100 uM after 30 mins by microplate reader method (reference value: 1.03 to 1.21%). It counts as functional, tissue-based. Put shortly: (§2)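 Compound was incubated at 37 °C for 0–90 min with fresh rat liver homogenate. The reaction was stopped with 1% zinc acetate and 10% trichloroacetic acid. N,N-dimethyl-p-phenylenediamine sulfate in 7.2 M HCl and FeCl3 in 1.2 M HCl were added, and absorbance was read at 670 nm after 10 min. Values were calculated against an NaHS standard curve as cumulative % conversion to H2S, n = 6.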

For series [13], the system named is Liver. The series can be described thus: Induction of hydrogen sulfide release in rat liver homogenate at 100 uM after 60 mins by microplate reader method (reference value: 1.03 to 1.21%). It counts as functional, tissue-based. In short, it runs like this: as §2
For series [14], the system named is Liver. The series can be described thus: Induction of hydrogen sulfide release in rat liver homogenate at 100 uM after 90 mins by microplate reader method (reference value: 1.03 to 1.21%). It counts as functional, tissue-based. In short, it runs like this: as §2
A short description of series [15]: Antiplatelet activity in rabbit platelet-rich plasma assessed as inhibition of ADP-induced platelet aggregation at 0.1 mM preincubated for 5 mins followed by addition of ADP measured within 5 mins by Borns turbidimetric method. It counts as functional. The following applies: Oryctolagus cuniculus. In short, it runs like this: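 Rabbit carotid blood was citrated (3.8%, 9:1). PRP was obtained at 500 g for 10 min and PPP at 3000 g for 10 min. PRP was preincubated in duplicate for 5 min at 37 °C with 0.1 mM compound, plus carboxy-PTIO or BSS where indicated. ADP was then added and maximal light transmission recorded within 5 min, within 3 h of blood collection. Inhibition % was calculated versus control. Mean ± SD of three independent experiments.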

A short description of series [16]: Antiplatelet activity in rabbit platelet-rich plasma assessed as inhibition of ADP-induced platelet aggregation preincubated for 5 mins followed by addition of ADP measured within 5 mins by Borns turbidimetric method. It counts as functional. Particulars: Oryctolagus cuniculus. In short, it runs like this:
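Platelet-rich plasma from citrated rabbit carotid blood was preincubated in duplicate at 37 °C for 5 min with compound at 0.1, 0.2, 0.4, 0.8 or 1.6 mM. ADP-induced aggregation was then recorded turbidimetrically, as maximal light transmission within 5 min. Inhibition was calculated versus vehicle control, and IC50 values were derived. Mean ± SD, n = 6, ANOVA/Tukey.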

A short description of series [17]: Induction of nitric oxide release in potassium phosphate buffer at pH 7.4 at 0.1 mM after 15 mins by Griess assay. Particulars: pH 7.4, 0.25 h, 100 µM. It counts as physicochemical. Put shortly: as §1
In series [18] the test system is Liver. Briefly: Induction of hydrogen sulfide release in rat liver homogenate at 100 uM after 15 mins by microplate reader method (reference value: 1.03 to 1.21%). It counts as functional, tissue-based. Put shortly:
as §2

Series [19] concerns Rattus norvegicus. Briefly: Antioxidant activity in Sprague-Dawley rat brain tissue model of transient middle cerebral artery occlusion stroke model assessed as increase in superoxide dismutase levels per mg of protein at 80 mg/kg […] measured 24 hrs after reperfusion by nitroblue tetrazolium assay relative to control. It counts as functional.
The test system of series [20] is Rattus norvegicus. Briefly: Antioxidant activity in Sprague-Dawley rat brain tissue model of transient middle cerebral artery occlusion stroke model assessed as increase in glutathione peroxidase levels per mg of protein at 80 mg/kg […] measured 24 hrs after reperfusion by DTNB assay relative to control. It counts as functional.
Series [21] has as its system Rattus norvegicus. Briefly: Neuroprotective activity in Sprague-Dawley rat model of transient middle cerebral artery occlusion stroke model assessed as neurological deficit at 80 mg/kg administered via oral gavage for 7 days after ischemia onset measured 24 hrs after middle cerebral artery occlusion by Longa's method. The following applies: in the assay text read “before ischemia onset” for “after ischemia onset”. It counts as functional, organism-based. Put shortly: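 Male SD rats (280–320 g) received daily gavage for 7 days, with 0.5% CMC-Na as vehicle. Two hours after the last dose they underwent 2 h MCAO with reperfusion under chloral hydrate anesthesia; core temperature was held at 37 °C. Neurological deficit was scored blinded by Longa's method 24 h after reperfusion, between 10 and 11 a.m. Kruskal–Wallis test followed by Mann–Whitney U test.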

Regarding `CCCCC(OC(=O)CN1CCN(CCCCOc2ccc(-c3cc(=S)ss3)cc2)CC1)c1ccccc1C(=O)Oc1ccc(/C=C/C(=O)OCCCCCCO[N+](=O)[O-])cc1OC` (racemic), the Activity in series [1] stood at 2.24 µM; in [2] it was 3.26 µM; in series [3] it was 4 µM; in series [4], 4.36 µM; in [5] it was 4.68 µM; in series [6] it was 4.98 µM. For the same molecule, the Activity in [7] turned out to be 5.09 µM; in series [8] it was 5.3 µM; in [9] it was 5.31 µM; in series [10] it was 5.33 µM; in series [11] it was 5.38 µM; in the series on Liver [12], 0.92%. For the same molecule, the Activity in the series with Liver [13] turned out to be 1.33%; in the series on Liver [14] it was 1.35%; in [17] it was 1.17 µM; with Liver [18], 0.75%. In series [15], the inhibition at 100 µM is 19.7%. For the same molecule, the IC50 in series [16] came to 320 µM.
For `CCCCC(OC(=O)CN1CCN(CCCCCCOc2ccc(-c3cc(=S)ss3)cc2)CC1)c1ccccc1C(=O)Oc1ccc(/C=C/C(=O)OCCCCCCO[N+](=O)[O-])cc1OC` (racemic), the Activity was 5.45 µM in series [1]; 6.09 µM in series [2]; 7.88 µM in [3]; 8.28 µM in series [4]; 9.11 µM in [5]; 9.58 µM in series [6]. Moreover, the Activity in series [7] worked out at 10.01 µM; in [8], 10.12 µM; in [9], 10.14 µM; in series [10], 10.18 µM; in [11], 10.22 µM; in the series with Liver [12] it was 2.83%. In addition, the Activity stood at 3.3% with Liver [13], 3.32% in the series on Liver [14], 3.01 µM in [17] and 2.53% with Liver [18]. Besides, the inhibition at 100 µM in series [15] came to 19.7%. Besides, the IC50 in series [16] was determined as 190 µM.
Consider `CCCCC1OC(=O)c2ccccc21` (stereo not drawn) [RAC-3-N-BUTYLPHTHALIDE], for which the Activity in the series with Rattus norvegicus [19] was 24.36%; in the series with Rattus norvegicus [20], 63.55%. The inhibition at 100 µM in [15] was found to be 12.9%. The IC50 in [16] was determined as 740 µM. Moreover, the result in the series with Rattus norvegicus [21] was inactive.
